# The list is not random: actives were taken first. Their share in the collection is about 2.6%.
# Casp6 inh: blocks human caspase-6 cleavage activity; purified caspase-6, Z-VEID-R110 cleavage fluorescence; P55212; inhibition, % at 12.5 µM; 350,000 compounds, 0.53% hits;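 active means mean inhibition across replicates at least about 35%, with every replicate also reaching that limit, limit read from the data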
# SIRT5 inh: sirtuin-5 (human) deacylase inhibition; Q9NXA8; Purified SirT5, succinyl-peptide AMC, trypsin-coupled fluorescence; inhibition, % at 15 µM; 330,000 compounds, 1.1% hits; in the data active means inhibition above about 15%
# Target sequence (Q9NXA8 whole entry, looked up): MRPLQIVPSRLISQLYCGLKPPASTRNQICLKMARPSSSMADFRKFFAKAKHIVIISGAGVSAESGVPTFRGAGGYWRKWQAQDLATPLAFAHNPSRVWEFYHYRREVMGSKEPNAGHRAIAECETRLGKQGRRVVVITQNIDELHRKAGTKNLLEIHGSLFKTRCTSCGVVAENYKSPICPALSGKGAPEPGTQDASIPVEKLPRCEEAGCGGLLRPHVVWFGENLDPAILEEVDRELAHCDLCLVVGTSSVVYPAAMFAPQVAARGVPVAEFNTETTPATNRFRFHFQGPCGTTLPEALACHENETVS
# NSD2 inh: NSD2 (human) methyltransferase inhibition; NSD2 peptide methylation, AlphaScreen, 120 min; inhibition, % at 12.5 µM; 310,000 compounds, 0.54% hits; AID 743445; in the data active means inhibition above about 50%
# UCH37 inh: blocks the human deubiquitinase UCH37; purified proteasome/UCH37, Ub-AMC cleavage fluorescence; inhibition, % (concentration not given with the values); 330,000 compounds, 0.33% hits; AID 588478;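 active means mean inhibition over replicate wells above about 20%, limit read from the data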
# Target sequence (Q9Y5K5 whole entry, looked up): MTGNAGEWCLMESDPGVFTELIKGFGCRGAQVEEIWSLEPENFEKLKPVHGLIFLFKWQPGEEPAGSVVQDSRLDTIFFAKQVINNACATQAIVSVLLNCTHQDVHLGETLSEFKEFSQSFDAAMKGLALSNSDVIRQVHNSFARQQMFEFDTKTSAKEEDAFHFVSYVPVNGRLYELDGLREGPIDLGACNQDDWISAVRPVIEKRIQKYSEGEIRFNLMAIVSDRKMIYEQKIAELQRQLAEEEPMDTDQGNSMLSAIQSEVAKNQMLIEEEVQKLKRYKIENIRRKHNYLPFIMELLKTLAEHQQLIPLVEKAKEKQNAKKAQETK
#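 Material: human UCH37 enzyme supplied as purified proteasome complex / Amount: 0.15 nM proteasome as dispensed / Buffer or medium: pH 7.4 Tris-HCl (50 mM) with ovalbumin, ATP-MgCl2, DTT / Times: preincubation 30 min, reaction 25 min, room temperature / Technique: AMC fluorescence from Ub-AMC cleavage, excitation 355 nm, emission 460 nm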
# FGF22 binding: binders of recombinant human FGF22 by thermal shift. Q9HCT0. SYPRO orange fluorescence; percent of sucrose octasulfate shift, DMSO zero. activity (Tm shift, normalised), % at 9.99 µM. 340,000 compounds, 1.5% hits. AID 651658;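 active means mean Tm shift, scaled 0 neutral to 100 positive control, at about 1.3% or above, every replicate too, limit read from the data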
# Numbers stand for hits; 0 = inactive; - = no result given.
SMILES,Casp6 inh,SIRT5 inh,NSD2 inh,UCH37 inh,FGF22 binding
C[C@@H]1CN([C@H](C)CO)C(=O)c2cc(N(C)C)ccc2O[C@H]1CN(C)C(=O)Nc1ccc(F)cc1,0,33.7,-,-,0
O=C(Nc1nc(-c2ccco2)c(-c2ccco2)s1)c1c(F)cccc1Cl,75,0,0,0,0
COc1cccc(C=NNc2nc(C)cc(=O)[nH]2)c1OC,-,-,-,0,-
CCCC#Cc1ccc2c(c1)O[C@H](CN(C)Cc1ccccc1)[C@@H](C)CN([C@H](C)CO)S2(=O)=O,-,20,-,-,0
COc1ccc(S(=O)(=O)N(C)C[C@@H]2Oc3cc(C#CC4CCCCC4)ccc3S(=O)(=O)N([C@H](C)CO)C[C@H]2C)cc1,0,0,-,-,0
O=c1c([N+](=O)[O-])c(NCCN2CCCCCC2)c2ccccc2n1-c1ccccc1,0,0,0,0,42.9
C[C@H]1CN([C@@H](C)CO)S(=O)(=O)c2ccc(C#Cc3ccccc3F)cc2O[C@@H]1CN(C)C(=O)Cc1ccccc1,0,0,-,-,0
COc1ccc(S(=O)(=O)N(C)C[C@@H]2Oc3c(NS(=O)(=O)c4cn(C)cn4)cccc3C(=O)N([C@H](C)CO)C[C@H]2C)cc1,0,0,-,-,0
O=C(Nc1ccc(F)cc1)c1ccc(C(=O)N2CCOCC2)cc1,0,0,-,0,0
CN1CCN(S(=O)(=O)c2cccc(C(=O)N3CCN(c4ccccc4)CC3)c2)CC1,0,16.7,0,0,0
O=C(NNC(=O)c1ccc2ccccc2c1)c1cccc(F)c1,0,-,0,0,0
O=C(NC[C@@H]1CC[C@@H]2[C@@H](CN2S(=O)(=O)c2ccccc2[N+](=O)[O-])O1)C1CCOCC1,53,0,-,-,-
COc1cccc(CNC(=O)[C@H]2[C@H](CO)[C@H]3Cn4c(cccc4=O)[C@@H]2N3C(=O)C2CCCCC2)c1,0,0,-,-,0
COc1ccccc1NS(=O)(=O)c1cc([N+](=O)[O-])ccc1NN=Cc1sc(N2CCOCC2)nc1-c1ccccc1,-,-,-,0,-
CN(C)C(=O)c1ccc(-c2ccc([C@H]3[C@@H](CO)N4CCCCN(CCC(F)(F)F)C[C@@H]34)cc2)cc1,0,0,-,-,0
CCN(CCn1cccn1)Cc1nc(-c2ccccc2)no1,0,0,0,0,0
COc1ccc(OC2C(=O)N(c3ccc(C)c(C)c3)C2c2ccc(OC)c(OC)c2)cc1 (stereo not drawn),0,0,0,0,44
CN1c2ccc(Br)cc2[C@H]2[C@H](CCN2C(=O)C2CC2)[C@H]1CO,0,0,-,-,0
Cc1ccc(S(=O)(=O)CCSC(=N)N)cc1,0,0,-,0,44
CN(C)CCCNC(=O)c1ccc(Oc2ccccc2)cc1,0,0,0,0,44
O=S(=O)(c1ccc(F)cc1)N1CCCCN2[C@H](CO)[C@H](c3ccc(C#CC4CCCC4)cc3)[C@H]2C1,0,22.1,-,-,0
COc1cccc(NC(=O)N(C)C[C@@H]2Oc3cc(C#Cc4ccccc4)ccc3S(=O)(=O)N([C@H](C)CO)C[C@H]2C)c1,0,19.3,-,-,0
CCCN(C)C[C@H]1Oc2cc(C#Cc3cccc(F)c3)ccc2S(=O)(=O)N([C@@H](C)CO)C[C@H]1C,0,0,-,-,0
NNC(=S)Nc1cccc(-c2n[nH]c(=S)o2)c1,0,18.3,0,0,0
COc1ccc(S(=O)(=O)N(C)C[C@H]2OCCCC[C@H](C)Oc3ccc(NS(=O)(=O)c4ccccc4)cc3C(=O)N([C@H](C)CO)C[C@H]2C)cc1,0,0,-,-,0
SMILES,Casp6 inh,SIRT5 inh,NSD2 inh,UCH37 inh,FGF22 binding
COc1ccc2c3c(n(C)c2c1)[C@H](CO)N(CC1CC1)CC31CN(C(=O)c2ccccc2)C1,-,-,-,-,0
CC1(C)CC(=O)C2=C(C1)Nc1ccccc1[S@]2=O,0,15.6,0,0,0
C=CCc1cc(OC)ccc1OCCN1CC(C)OC(C)C1 (stereo not drawn),0,102,0,0,0
O=C(c1ccc(Cl)cc1)C1CCCN(C(=O)c2csnn2)C1 (stereo not drawn),0,112.2,0,0,0
O=C(O)C1C=Cc2ccccc2N1C(=O)c1ccccc1 (stereo not drawn) (tested in a mixture with another compound),39,-,0,-,0
CCCNC(=O)N1[C@H](C#N)[C@H](c2ccc(C3=CCCCC3)cc2)[C@@H]1CO,0,0,-,-,0
C[C@H]1CN([C@@H](C)CO)C(=O)c2cc(NS(=O)(=O)c3ccc(Cl)cc3)ccc2O[C@@H]1CN(C)S(=O)(=O)c1ccccc1,-,-,-,-,0
CC(C)CCN1CCN(Cc2cnc(N3CCCC3)s2)CC1CCO (stereo not drawn),0,38.2,0,0,0
CC(C)Cc1nnc(NC(=O)Cc2cccs2)s1,0,0,0,0,43.2
COc1ccc(CN(C)C[C@@H]2Oc3c(NC(=O)NC(C)C)cccc3C(=O)N([C@@H](C)CO)C[C@@H]2C)cc1,0,0,-,-,0
CC(N)C(=O)NC(C(=O)NC(C)C(=O)Nc1cccc2ccccc12)C(C)C (stereo not drawn),45,0,-,-,0
COC(=O)C[C@@H]1CC[C@H](NC(=O)c2ccc3c(c2)OCO3)[C@@H](CO)O1,42.7,0,-,-,0
CC(=O)OCC1=C(C(=O)O)N2C(=O)[C@@H](NC(=O)Cc3ccccc3)[C@H]2SC1,0,0,-,-,0
C[C@@H]1CN([C@@H](C)CO)S(=O)(=O)c2ccc(/C=C/c3ccccc3)cc2O[C@H]1CN(C)C(=O)Nc1cccc(F)c1,0,0,-,-,0
Cc1n(N)c2ccccc2[n+]1CC(=O)c1ccccc1,0,0,0,0,43.1
Cc1ccc(S(=O)(=O)N(C)C[C@H]2Oc3ccc(NC(=O)Nc4ccc(C(F)(F)F)cc4)cc3CC(=O)N([C@H](C)CO)C[C@@H]2C)cc1,0,0,-,-,0
Cc1cc(-c2ccc(Br)cc2)n[nH]1,0,16,0,0,0
C[C@@H](O)C#Cc1ccc2c(c1)O[C@H](CN(C)Cc1ccc(-c3ccccc3)cc1)[C@@H](C)CN([C@@H](C)CO)S2(=O)=O,0,27,-,-,0
CC(C)(C)c1ccc(-c2nc(N)nc(N)n2)cc1,0,0,0,0,0
O=C(NN=Cc1cc2c(cc1Cl)OCO2)c1cccs1,-,-,-,0,-
C[C@H]1CN([C@@H](C)CO)C(=O)c2cc(NC(=O)C3CCCCC3)ccc2O[C@H]1CN(C)Cc1ccc2c(c1)OCO2,0,0,-,-,0
O=C(NCc1ccccc1)c1nc(S(=O)(=O)Cc2ccccc2)ncc1Cl,0,0,0,0,0
CC(C)NC(=O)N(C)C[C@H]1Oc2ccc(NC(=O)C3CCCCC3)cc2C(=O)N([C@H](C)CO)C[C@H]1C,0,0,-,-,0
N#CCCn1nc(-c2ccccc2)cc1Nc1ccccc1NC(=O)C(F)(F)F,0,0,-,0,0
COc1cc(/C=C2\SC(=S)N(NC(=O)c3ccc(O)cc3)C2=O)ccc1O,0,0,0,0,0
Cc1noc(C)c1NC(=O)N(C)C[C@@H]1Oc2c(NC(=O)Nc3ccc4c(c3)OCO4)cccc2C(=O)N([C@@H](C)CO)C[C@H]1C,0,0,-,-,0
COCC(=O)N1C[C@H](C)[C@@H](OC)CN(C)C(=O)c2cc(NS(C)(=O)=O)ccc2OC[C@@H]1C,0,0,-,-,0
O=C(NN1C(=O)/C(=C/c2ccc(O)c(O)c2)SC1=S)c1ccccc1,44.9,0,-,-,-
COc1ccccc1NC(=O)COC(=O)c1ccc(S(=O)(=O)N2CCCCCC2)cc1,0,-,0,0,43.2
C[C@H]1CN([C@@H](C)CO)C(=O)Cc2cc(NS(=O)(=O)c3ccc(F)cc3)ccc2O[C@H]1CN(C)S(=O)(=O)c1ccc(F)cc1,0,0,-,-,0

# Screening results deposited in PubChem by several laboratories.
